The results in this text go back to ChEMBL document CHEMBL1137728, “Synthesis of novel thiazolone-based compounds containing pyrazoline moiety and evaluation of their anticancer activity” (2009).

Holding throughout (format): functional
The test system of one experiment is LOX IMVI. Kind of experiment: Growth inhibition of human LOXIMVI cells after 48 hrs by SRB assay. Particulars: for TGI: read-out: pTGI (converted). The method in brief:
(§1)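 NCI five-dose screen across about 60 human tumour cell lines, at 10-fold dilutions from 10^-4 to 10^-8 M with 48 h continuous exposure, read by SRB. Percent growth used time-zero, untreated control and treated absorbances. GI50 was the concentration giving 50% lower net protein increase than controls. Values beyond the tested range were reported as more or less than the maximum or minimum concentration.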
(Sulforhodamine B stains cellular protein and so reports cell mass.)

The next experiment relates to HCT-15. Kind of experiment: Growth inhibition of human HCT15 cells after 48 hrs by SRB assay. Particulars: HCT-15, 48 h; for TGI: read-out: pTGI (converted). The method, boiled down:
as §1

The subject of the next experiment is IGROV-1. Kind of experiment: Growth inhibition of human IGROV1 cells after 48 hrs by SRB assay. Conditions: IGROV-1, 48 h; for TGI: read-out: pTGI (converted). The method in brief: as §1
The next experiment relates to HOP-62. Kind of experiment: Growth inhibition of human HOP62 cells after 48 hrs by SRB assay. Particulars: HOP-62, 48 h; for TGI: read-out: pTGI (converted). The method in brief:
as §1

Experiment [1] deals with CCRF-CEM. Kind of experiment: Growth inhibition of human CCRF-CEM cells after 48 hrs by SRB assay. Particulars: for TGI: read-out: pTGI (converted). The method, boiled down:
as §1

For the next experiment, the system named is NCI/ADR-RES. Kind of experiment: Growth inhibition of human NCI/ADR-RES cells after 48 hrs by SRB assay. The method, boiled down:
as §1

A further experiment concerns UACC-62. Kind of experiment: Growth inhibition of human UACC62 cells after 48 hrs by SRB assay. Conditions: UACC-62, 48 h. The method, boiled down: as §1
A further experiment deals with KM12. Kind of experiment: Growth inhibition of human KM12 cells after 48 hrs by SRB assay. Conditions: KM12, 48 h; for TGI: read-out: pTGI (converted). The method in brief:
as §1

A short description of experiment [2]: Growth inhibition of human […] cells after 48 hrs by SRB assay. Conditions: for TGI: read-out: pTGI (converted). The method, boiled down: as §1
The next experiment deals with 786-0. Kind of experiment: Growth inhibition of human 786-0 cells after 48 hrs by SRB assay. Particulars: 786-0, 48 h. The method, boiled down: as §1
The test system of a further experiment is SN12C. Kind of experiment: Growth inhibition of human SN12C cells after 48 hrs by SRB assay. Particulars: for TGI: read-out: pTGI (converted). The method, boiled down: as §1
A further experiment relates to HOP-92. Kind of experiment: Growth inhibition of human HOP92 cells after 48 hrs by SRB assay. Particulars: HOP-92, 48 h. The method in brief: as §1
The subject of another experiment is U-251. Kind of experiment: Growth inhibition of human U251 cells after 48 hrs by SRB assay. Particulars: U-251, 48 h; for TGI: read-out: pTGI (converted). The method in brief:
as §1

Experiment [3] in a line: Anticancer activity against human NCI60 cells assessed as cell growth at 10 uM after 48 hrs by SRB assay. Conditions: NCI60, 48 h, read-out: Activity. The method, boiled down: (§2)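 US NCI one-dose screen across about 60 human tumour cell lines. A single concentration of 10^-5 M was applied with 48 h continuous exposure. The end point was sulforhodamine B protein staining, read spectrophotometrically. Results are given as percent growth of treated cells relative to untreated controls.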

Experiment [4] relates to CCRF-CEM. Kind of experiment: Anticancer activity against human CCRF-CEM cells assessed as cell growth at 10 uM after 48 hrs by SRB assay. Conditions: read-out: Activity. The method, boiled down:
as §2

A further experiment concerns NCI-H460. Kind of experiment: Growth inhibition of human NCI-H460 cells after 48 hrs by SRB assay. Particulars: NCI-H460, 48 h, read-out: pTGI (converted). The method, boiled down:
as §1

For a further experiment, the system named is TK-10. Kind of experiment: Growth inhibition of human TK10 cells after 48 hrs by SRB assay. Conditions: TK-10, 48 h. The method in brief: as §1
In the next experiment the test system is SF-268. Kind of experiment: Growth inhibition of human SF268 cells after 48 hrs by SRB assay. Conditions: SF-268, 48 h. The method in brief:
as §1

The next experiment concerns SK-MEL-5. Kind of experiment: Growth inhibition of human SK-MEL-5 cells after 48 hrs by SRB assay. Conditions: SK-MEL-5, 48 h. The method in brief:
as §1

Experiment [5] relates to DU-145. Kind of experiment: Growth inhibition of human DU145 cells after 48 hrs by SRB assay. Particulars: DU-145, 48 h. The method in brief: as §1
The test system of another experiment is Malme-3M. Kind of experiment: Growth inhibition of human MALME-3M cells after 48 hrs by SRB assay. The method in brief: as §1
The test system of the next experiment is UO-31. Kind of experiment: Growth inhibition of human UO31 cells after 48 hrs by SRB assay. Conditions: UO-31, 48 h. The method in brief:
as §1

The next experiment concerns MDA-MB-231. Kind of experiment: Growth inhibition of human MDA-MB-231 cells after 48 hrs by SRB assay. Particulars: MDA-MB-231, 48 h. The method, boiled down:
as §1

A further experiment has as its system MDA-MB-435. Kind of experiment: Growth inhibition of human MDA-MB-435 cells after 48 hrs by SRB assay. Particulars: MDA-MB-435, 48 h. The method in brief: as §1
Experiment [6] in a line: Growth inhibition of human Hs 578T cells after 48 hrs by SRB assay. The method in brief: as §1
For a further experiment, the system named is SNB-75. Kind of experiment: Growth inhibition of human SNB75 cells after 48 hrs by SRB assay. Conditions: SNB-75, 48 h. The method in brief: as §1
For a further experiment, the system named is CAKI-1. Kind of experiment: Growth inhibition of human Caki1 cells after 48 hrs by SRB assay. Conditions: CAKI-1, 48 h. The method, boiled down: as §1
The next experiment concerns MCF7. Kind of experiment: Growth inhibition of human MCF7 cells after 48 hrs by SRB assay. Particulars: MCF7, 48 h. The method, boiled down: as §1
The test system of another experiment is HCT-116. Kind of experiment: Growth inhibition of human HCT116 cells after 48 hrs by SRB assay. Conditions: HCT-116, 48 h. The method, boiled down: as §1
The next experiment concerns SNB-19. Kind of experiment: Growth inhibition of human SNB19 cells after 48 hrs by SRB assay. Conditions: SNB-19, 48 h. The method in brief:
as §1

The test system of another experiment is OVCAR-3. Kind of experiment: Growth inhibition of human OVCAR-3 cells after 48 hrs by SRB assay. Conditions: OVCAR-3, 48 h. The method in brief: as §1
For a further experiment, the system named is ACHN. Kind of experiment: Growth inhibition of human ACHN cells after 48 hrs by SRB assay. The method in brief:
as §1

The subject of experiment [7] is DU-145. Kind of experiment: Anticancer activity against human DU145 cells assessed as cell growth at 10 uM after 48 hrs by SRB assay. Particulars: DU-145, 48 h, read-out: Activity. The method, boiled down:
as §2

The next experiment has as its system HT-29. Kind of experiment: Growth inhibition of human HT-29 cells after 48 hrs by SRB assay. Particulars: HT-29, 48 h. The method in brief: as §1
The subject of a further experiment is T47D. Kind of experiment: Growth inhibition of human T47D cells after 48 hrs by SRB assay. The method, boiled down: as §1
Experiment [8] has as its system MOLT-4. Kind of experiment: Growth inhibition of human MOLT4 cells after 48 hrs by SRB assay. Conditions: MOLT-4, 48 h. The method, boiled down:
as §1

Experiment [9] concerns MOLT-4. Kind of experiment: Anticancer activity against human MOLT4 cells assessed as cell growth at 10 uM after 48 hrs by SRB assay. Conditions: MOLT-4, 48 h, read-out: Activity. The method in brief:
as §2

Turning to `O=C1N=C(N2N=C(c3ccccc3)CC2c2ccccc2O)/C(=C/c2ccc(Cl)cc2)S1` (configuration not stated), in the experiment on LOX IMVI, growth was halved (GI50) at 1860 nM and the TGI was 3550 nM.

Consider `O=C1N=C(N2N=C(c3ccccc3)CC2c2ccccc2O)/C(=C/c2ccccc2)S1` (configuration not stated), for which the GI50 – broadly, the concentration that inhibits growth by half – with HCT-15 is 1510 nM; with IGROV-1, 2000 nM; with HOP-62, 1620 nM; in the experiment with CCRF-CEM [1], 1910 nM; in the experiment on NCI/ADR-RES, 1820 nM; in the experiment with UACC-62 it was 1620 nM. Also, the 50% growth inhibitory concentration (GI50) in the experiment on KM12 was 1620 nM; in experiment [2] it was 1550 nM; in the experiment with 786-0, 1820 nM; with SN12C it was 1700 nM; with HOP-92, 1550 nM; in the experiment on U-251, 1550 nM. Besides, the TGI with HCT-15 was 2950 nM; with IGROV-1, 4470 nM; in the experiment on HOP-62, 3470 nM; with CCRF-CEM [1], 4570 nM; with UACC-62 (read-out: pTGI (converted)) it was 2950 nM; in the experiment with KM12 it was 4470 nM. For the same molecule, the TGI in experiment [2] is 3240 nM; in the experiment with 786-0 (read-out: pTGI (converted)), 3890 nM; in the experiment on SN12C it was 3090 nM; with HOP-92 (read-out: pTGI (converted)), 4470 nM; in the experiment with U-251, 2880 nM.

Turning to `O=C1N=C(N2N=C(c3ccccc3)CC2c2ccccc2O)CS1` (configuration not stated), the figures for the growth at 10 µM (in experiment [3]; with CCRF-CEM [4]) were 83.6% and -5.39%, respectively.

On to `COc1cc(/C=C2/SC(N3N=C(c4ccccc4)CC3c3ccccc3O)=NC2=O)cc(OC)c1O` (configuration not stated), for which the GI50 in the experiment on HCT-15 was 1230 nM; with IGROV-1 it was 1580 nM; with HOP-62, 759 nM; in the experiment with TK-10, 1780 nM; with SF-268, 1860 nM; in the experiment with CCRF-CEM [1], 2000 nM. Further, the GI50 is 1910 nM in the experiment on SK-MEL-5; 1550 nM with LOX IMVI; 1550 nM in the experiment on DU-145 [5]; 2000 nM in the experiment with Malme-3M; 1910 nM in the experiment on UO-31; 1450 nM with MDA-MB-231. In addition, the GI50 is 1820 nM in the experiment with MDA-MB-435; 1380 nM in experiment [6]; 1740 nM with SNB-75; 1020 nM in the experiment on CAKI-1; 1950 nM in the experiment with MCF7; 1550 nM in the experiment on HCT-116. In addition, the GI50 with KM12 was 1820 nM; in experiment [2], 1700 nM; in the experiment on SN12C, 1580 nM; with SNB-19, 1780 nM; with OVCAR-3, 1410 nM; with ACHN, 1170 nM. Besides, the GI50 in the experiment on HT-29 was 427 nM; in the experiment on U-251, 1510 nM; in the experiment on T47D, 1780 nM; in the experiment on MOLT-4 [8], 1700 nM. The TGI was 2690 nM with HCT-15; 2880 nM in the experiment on IGROV-1; 15500 nM in the experiment with HOP-62; 3310 nM with NCI-H460; 3980 nM with TK-10 (read-out: pTGI (converted)); 4470 nM with SF-268 (read-out: pTGI (converted)). Besides, the TGI is 5620 nM in the experiment on CCRF-CEM [1]; 10500 nM with SK-MEL-5 (read-out: pTGI (converted)); 2950 nM in the experiment on LOX IMVI; 3090 nM in the experiment on DU-145 [5] (read-out: pTGI (converted)); 4900 nM with Malme-3M (read-out: pTGI (converted)); 4270 nM in the experiment with UO-31 (read-out: pTGI (converted)). Moreover, the TGI was 3020 nM with MDA-MB-231 (read-out: pTGI (converted)); 3630 nM in the experiment with MDA-MB-435 (read-out: pTGI (converted)); 3720 nM in [6] (read-out: pTGI (converted)); 4270 nM with SNB-75 (read-out: pTGI (converted)); 3240 nM in the experiment with CAKI-1 (read-out: pTGI (converted)); 4900 nM in the experiment on MCF7 (read-out: pTGI (converted)). For the same molecule, the TGI in the experiment on HCT-116 (read-out: pTGI (converted)) is 2950 nM; with KM12, 3630 nM; in [2] it was 6920 nM; in the experiment on SN12C, 4900 nM; in the experiment on SNB-19 (read-out: pTGI (converted)), 3720 nM; in the experiment on OVCAR-3 (read-out: pTGI (converted)), 2820 nM. Besides, the TGI with ACHN (read-out: pTGI (converted)) is 10200 nM; in the experiment on HT-29 (read-out: pTGI (converted)) it was 2820 nM; in the experiment on U-251, 2820 nM; with T47D (read-out: pTGI (converted)) it was 3980 nM. Also, the figures for the growth at 10 µM (in [3]; with DU-145 [7]) were 42.6% and -57%, respectively.

As to `O=C1CSC(N2N=C(c3ccccc3)CC2c2ccccc2O)=N1` (configuration not stated), the growth at 10 µM with MOLT-4 [9] was -61.5%; in [3] it was 101%.
